Where two headings read alike, the source gives them in different places. Each block holds one molecule with its values, some of them ahead of it.
Experiments:
AI-BP = target: T1, AI-BP (Mus musculus, UniProt Q8K4Z3); experiment: isothermal titration calorimetry; format: binding; conditions: 100 mM HEPES pH 7.5, 100 mM NaCl, 25°C
T1 sequence (Q8K4Z3 25-282): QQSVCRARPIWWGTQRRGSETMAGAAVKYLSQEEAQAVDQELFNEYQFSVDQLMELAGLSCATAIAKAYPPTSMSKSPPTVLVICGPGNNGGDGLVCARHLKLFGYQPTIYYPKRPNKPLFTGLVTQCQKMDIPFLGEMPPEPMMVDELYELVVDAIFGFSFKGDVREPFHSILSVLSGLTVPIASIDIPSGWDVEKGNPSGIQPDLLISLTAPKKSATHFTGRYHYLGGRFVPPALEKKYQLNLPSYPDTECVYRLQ
In short: (§1)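 Isothermal titrations were run at 25°C, with Tm0922 also tested at 55°C, in 100 mM HEPES pH 7.5 with 100 mM NaCl. Purified protein was in the cell at 70-130 μM. Metabolite ligands from the NAD-related and thymine-related sets were titrated to final concentrations 1.2 to 5 times the protein concentration. Binding parameters were taken from curves fitted to the titration profiles.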

Tm0922 = target: T2, Tm0922 (Thermotoga maritima, UniProt Q9X024); experiment: isothermal titration calorimetry; format: binding
T2 sequence (Q9X024 1-490): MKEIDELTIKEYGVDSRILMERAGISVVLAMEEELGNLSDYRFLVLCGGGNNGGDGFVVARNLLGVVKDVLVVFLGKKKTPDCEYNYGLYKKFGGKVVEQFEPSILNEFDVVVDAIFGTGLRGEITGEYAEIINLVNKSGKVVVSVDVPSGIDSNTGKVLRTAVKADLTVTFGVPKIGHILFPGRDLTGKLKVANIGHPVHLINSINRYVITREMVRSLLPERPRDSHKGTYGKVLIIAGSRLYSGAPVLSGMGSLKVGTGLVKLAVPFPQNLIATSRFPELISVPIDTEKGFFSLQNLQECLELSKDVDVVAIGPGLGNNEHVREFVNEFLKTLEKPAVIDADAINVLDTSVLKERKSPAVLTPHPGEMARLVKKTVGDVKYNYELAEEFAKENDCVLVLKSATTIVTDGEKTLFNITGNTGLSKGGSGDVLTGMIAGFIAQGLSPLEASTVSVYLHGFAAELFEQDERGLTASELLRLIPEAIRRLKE
In short: as §1

YxkO [1] = target: T3, YxkO (Bacillus subtilis, UniProt P94368); experiment: isothermal titration calorimetry; format: binding
T3 sequence (P94368 1-276): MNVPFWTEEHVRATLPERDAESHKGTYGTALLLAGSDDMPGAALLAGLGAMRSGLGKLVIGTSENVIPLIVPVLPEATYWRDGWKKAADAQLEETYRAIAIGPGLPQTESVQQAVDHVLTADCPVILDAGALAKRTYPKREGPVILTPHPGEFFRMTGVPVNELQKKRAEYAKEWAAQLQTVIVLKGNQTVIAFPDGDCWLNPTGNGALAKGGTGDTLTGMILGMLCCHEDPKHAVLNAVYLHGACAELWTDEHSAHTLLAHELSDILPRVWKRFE
In short: as §1

YxkO [2] = target: T3, YxkO; experiment: crystal structure; conditions: ATP-binding site, Mg2+
YxkO [3] = target: T3, YxkO; experiment: crystal structure; format: binding; conditions: kinase substrate site, AMP/Mg2+ in ATP site; dehydratase substrate
purified protein [4] = substrate: Nc1ncnc2c1ncn2[C@@H]1O[C@H](COP(=O)(O)OP(=O)(O)O)[C@@H](O)[C@H]1O; experiment: purified protein; format: biochemical, Bacillus subtilis; conditions: co-substrate NADHX, 25°C, varied: cofactor
purified protein [5] = substrate: NC(=O)C1=CN([C@@H]2O[C@H](COP(=O)(O)OP(=O)(O)OC[C@H]3O[C@@H](n4cnc5c(N)ncnc54)[C@H](O)[C@@H]3O)[C@@H](O)[C@H]2O)C(O)CC1; experiment: purified protein; format: biochemical, Bacillus subtilis; conditions: co-substrate ADP, 25°C

Molecule: Nc1ncnc2c1ncn2[C@@H]1O[C@H](COP(=O)(O)OP(=O)(O)OP(=O)(O)O)[C@@H](O)[C@H]1O [ATP]
Kd (YxkO [1]): 595 ± 134 µM

Molecule: Nc1ncnc2c1ncn2[C@@H]1O[C@H](COP(=O)(O)OP(=O)([O-])OC[C@H]2O[C@@H]([n+]3cccc(C(=O)O)c3)[C@H](O)[C@@H]2O)[C@@H](O)[C@H]1O [NAAD]
crystal structure (cocktail soak) (YxkO [2]): nicotinic acid adenine dinucleotide (NAAD) is bound in the same position

Molecule: NC(=O)C1=CN([C@@H]2O[C@H](COP(=O)(O)OP(=O)(O)OC[C@H]3O[C@@H](n4cnc5c(N)ncnc54)[C@H](OP(=O)(O)O)[C@@H]3O)[C@@H](O)[C@H]2O)C(O)CC1 (stereo partly shown) [NADPHX]
crystal structure (ATP/Mg2+ co-crystal soaked with NADPH) (YxkO [3]): Coordination of NADPHX in the active site of YxkO

Molecule: NC(=O)c1ccc[n+]([C@@H]2O[C@H](COP(=O)(O)OP(=O)(O)OC[C@H]3O[C@@H](n4cnc5c(N)ncnc54)[C@H](O)[C@@H]3O)[C@@H](O)[C@H]2O)c1 [NAD]
crystal structure (cocktail soak) (YxkO [2]): YxkO and Tm0922 crystals soaked with cocktail G contained NAD in the predicted ATP-binding site

B1: YxkO (Bacillus subtilis subsp. subtilis str. 168) (protein)
chain: T3 sequence (P94368 1-276)
Km (purified protein [4]): 6.43 ± 0.49 µM
kcat (purified protein [4]): 0.35 ± 0.01 s⁻¹
kcat (purified protein [5]): 0.35 ± 0.01 s⁻¹

The next lines start with the values.

Kd (AI-BP): 451 ± 30.8 µM
Kd (Tm0922; 100 mM HEPES pH 7.5, 100 mM NaCl, 25°C (55°C also tested), likely YjeF_N site): 5.1 ± 0.4 µM
Molecule: Nc1ncnc2c1ncn2[C@@H]1O[C@H](COP(=O)(O)OP(=O)(O)OC[C@H]2OC(O)[C@H](O)[C@@H]2O)[C@@H](O)[C@H]1O (stereo partly shown) [ADPR]

Kd (Tm0922): 105 ± 11.1 µM
Molecule: Nc1ncnc2c1ncn2[C@@H]1O[C@H](COP(=O)(O)OP(=O)(O)OC[C@H]2O[C@@H]([n+]3cccc(C(=O)O)c3)[C@H](O)[C@@H]2O)[C@@H](O)[C@H]1OP(=O)(O)O [NAADP]

Kd (YxkO [1]): 9.6 ± 0.7 µM
Molecule: NC(=O)C1=CN([C@@H]2O[C@H](COP(=O)(O)OP(=O)(O)OC[C@H]3O[C@@H](n4cnc5c(N)ncnc54)[C@H](O)[C@@H]3O)[C@@H](O)[C@H]2O)C=CC1 [NADH]

Kd (Tm0922): 5.3 ± 1.2 µM
Molecule: NC(=O)C1=CN([C@@H]2O[C@H](COP(=O)(O)OP(=O)(O)OC[C@H]3O[C@@H](n4cnc5c(N)ncnc54)[C@H](OP(=O)(O)O)[C@@H]3O)[C@@H](O)[C@H]2O)C=CC1 [NADPH]

Kd (Tm0922): 6 ± 0.9 µM
Molecule: NC(=O)c1ccc[n+]([C@@H]2O[C@H](COP(=O)(O)OP(=O)(O)OC[C@H]3O[C@@H](n4cnc5c(N)ncnc54)[C@H](OP(=O)(O)O)[C@@H]3O)[C@@H](O)[C@H]2O)c1 [NADP]

— article PMC3472112 (Structure (London, England : 1993), 2012)
